Assay results: ChEMBL document CHEMBL2203119, “Synthesis of retinoid enhancers based on 2-aminobenzothiazoles for anti-cancer therapy” (Bioorg Med Chem, 2012)
The source made the active and inactive calls. No cut-off for these calls is given here.

What was measured:
[1] = Upregulation of RARbeta2 mRNA expression in human BE(2)-C cells transfected with full-length human cloned RARbeta2 expressing pMEP4 vector at 10 uM after 24 hrs by quantitative real time PCR analysis relative to control; format: functional, cell-based
Method in brief: (§1)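 RARβ-pMEP4 BE(2)-C cells attached 24 h in duplicate wells of 6-well plates, then exposed 24 h to compound (1 or 10 μM), 13-cis-retinoic acid (10 μM), AC261066 (10 nM) or DMSO (0.05%). Total RNA isolated, RARβ2 mRNA quantified by real-time PCR as fold change versus control.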

[2] = Cytotoxicity against human MRC5 cells assessed as reduction of cell viability at 1 uM after 96 hrs by alamar blue assay; format: cell-based; settings: read-out: INH
Method in brief: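 MRC-5 cells attached 24 h in 96-well plates, exposed to compound at 1 μM for 96 h. Viability by Alamar blue absorbance at 570 nm versus DMSO (0.5%) control.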

[3] = Upregulation of RARbeta2 mRNA expression in human BE(2)-C cells transfected with full-length human cloned RARbeta2 expressing pMEP4 vector at 10 nM after 24 hrs by quantitative real time PCR analysis relative to control; format: functional, cell-based; method in brief: as §1
SH-SY5Y [4] = assay: Anticancer activity against retinoid-sensitive human SH-SY5Y cells assessed as cell viability at 0.01 to 100 uM after 96 hrs by alamar blue assay; format: functional, cell-based
Method in brief: (§2)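 Alamar blue (resazurin) viability assay in SH-SY5Y or MDA-MB-231 cells grown in DMEM/L-glutamine/10% FCS, 37 °C, 5% CO2. After 24 h attachment in 6 replicate wells, cells were continuously exposed to serial dilutions for 96 h. Absorbance at 570 nm was read at 0 h and 5 h after reagent addition. Viability is % of matched 0.5% DMSO controls; mean ± SEM, three independent experiments.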

[5] = Anticancer activity against human BE(2)-C cells transfected with full-length human cloned RARbeta2 expressing pMEP4 vector assessed as reduction of cell viability at 5 uM after 96 hrs by Alamar blue assay relative to compound treated pMEP4 empty vector cloned cells; format: functional
Method in brief: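 RARβ-pMEP4 and empty-vector BE(2)-C cells attached 24 h in 96-well plates, then exposed to ligand at 5 μM for 96 h. Alamar blue absorbance read at 570 nm. Viability of RARβ-transfected cells expressed relative to empty-vector cells. Mean ± SEM from at least three replicates.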

[6] = Anticancer activity against human BE(2)-C cells transfected with pMEP4 empty vector assessed as reduction of cell viability at 20 uM after 72 hrs by Alamar blue assay; format: functional
Method in brief: (§3)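 BE(2)-C neuroblastoma cells stably carrying RARβ cDNA in pMEP4 episomal vector, or empty pMEP4, in DMEM with L-glutamine and 10% FCS at 37 °C, 5% CO2. Cells attached 24 h in 96-well plates, then treated 72 h. Alamar blue absorbance at 570 nm, viability expressed as percentage of negative control.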

[7] = Anticancer activity against human BE(2)-C cells transfected with full-length human cloned RARbeta2 expressing pMEP4 vector assessed as reduction of cell viability at 20 uM after 72 hrs by Alamar blue assay; format: functional; method in brief: as §3
[8] = Anticancer activity against human BE(2)-C cells transfected with pMEP4 empty vector assessed as reduction of cell viability at 10 uM after 72 hrs by Alamar blue assay; format: functional; method in brief: as §3
[9] = Anticancer activity against human BE(2)-C cells transfected with full-length human cloned RARbeta2 expressing pMEP4 vector assessed as reduction of cell viability at 10 uM after 72 hrs by Alamar blue assay; format: functional; method in brief: as §3
[10] = Anticancer activity against human BE(2)-C cells transfected with pMEP4 empty vector assessed as reduction of cell viability at 1 uM after 72 hrs by Alamar blue assay; format: functional; method in brief: as §3
[11] = Anticancer activity against human BE(2)-C cells transfected with full-length human cloned RARbeta2 expressing pMEP4 vector assessed as reduction of cell viability at 1 uM after 72 hrs by Alamar blue assay; format: functional; method in brief: as §3
[12] = Upregulation of RARbeta2 mRNA expression in human BE(2)-C cells transfected with full-length human cloned RARbeta2 expressing pMEP4 vector at 1 uM after 24 hrs by quantitative real time PCR analysis relative to control; format: functional, cell-based; method in brief: as §1
SH-SY5Y [13] = assay: Anticancer activity against retinoid-sensitive human SH-SY5Y cells assessed as reduction of cell viability at 1 uM after 96 hrs by alamar blue assay; format: functional; method in brief: as §2
MDA-MB-231 [14] = assay: Anticancer activity against retinoid-resistant human MDA-MB-231 cells assessed as reduction of cell viability at 1 uM after 96 hrs by alamar blue assay; format: functional; settings: MDA-MB-231, 96 h; method in brief: as §2
SH-SY5Y [15] = assay: Anticancer activity against retinoid-sensitive human SH-SY5Y cells assessed as reduction of cell viability at 0.1 uM after 96 hrs by alamar blue assay; format: functional; method in brief: as §2
SH-SY5Y [16] = assay: Anticancer activity against retinoid-sensitive human SH-SY5Y cells assessed as reduction of cell viability at 20 uM after 96 hrs by alamar blue assay; format: functional; method in brief: as §2
MDA-MB-231 [17] = assay: Anticancer activity against retinoid-resistant human MDA-MB-231 cells assessed as reduction of cell viability at 20 uM after 96 hrs by alamar blue assay; format: functional; settings: MDA-MB-231, 96 h; method in brief: as §2
SH-SY5Y [18] = assay: Anticancer activity against retinoid-sensitive human SH-SY5Y cells assessed as reduction of cell viability at 10 uM after 96 hrs by alamar blue assay; format: functional; method in brief: as §2

## CC1=C(/C=C/C(C)=C/C=C/C(C)=C\C(=O)O)C(C)(C)CCC1 [ISOTRETINOIN]
[1]
  fold change (FC): 9.3
[2]
  cytotoxicity at 96 h, 1 µM: 10%

## CCCCOCCOc1nc(-c2ccc(C(=O)O)c(F)c2)sc1C
[3]
  fold change (FC): 2.7

## O=C(Nc1nc2ccccc2s1)C(=O)c1c[nH]c2ccccc12
SH-SY5Y [4]
  Activity: inactive

## Cc1ccc(NC(=O)c2cc3c(C)nn(CC(C)C)c3s2)c(O)c1
[5]
  inhibition at 5 µM: 20%

## CCOc1ccc2nc(NC(=O)Cc3c[nH]c4ccccc34)sc2c1
[6]
  inhibition at 20 µM: 29%
[7]
  inhibition at 20 µM: 39%

## O=C(CCc1c[nH]c2ccccc12)Nc1nc2ccccc2s1
[1]
  fold change (FC): 1.5
[8]
  Activity: 38%
[9]
  Activity: 53%

## Cc1nnc(SCc2nnc(-c3cccs3)o2)n1-c1ccccc1
[5]
  inhibition at 5 µM: 20%

## Cn1cnnc1SCc1nnc(-c2ccc(Br)s2)o1
[5]
  inhibition at 5 µM: 20%

## Cc1nn(CC(C)C)c2sc(C(=O)Nc3nc4ccccc4[nH]3)cc12
[5]
  inhibition at 5 µM: 20%

## CC1(C)Cc2cccc(OCc3nnc(-c4ccccc4)o3)c2O1
[5]
  inhibition at 5 µM: 20%

## O=C(Cc1c[nH]c2ccccc12)Nc1nc2ccccc2s1
[10]
  inhibition at 1 µM: 38%
[11]
  inhibition at 1 µM: 50%
[12]
  fold change (FC): 2.1
[2]
  cytotoxicity at 96 h, 1 µM: 20%
SH-SY5Y [13]
  inhibition at 1 µM: 55%
MDA-MB-231 [14]
  inhibition at 1 µM: 58%
SH-SY5Y [15]
  inhibition at 0.1 µM: 12%

## O=C(CCSc1ccccc1)Nc1ccc(-c2cn3ccsc3n2)cc1
[5]
  inhibition at 5 µM: 20%

## Cc1cc(C(=O)CSc2nnnn2C2CC2)c(C)n1C1CC1
[5]
  inhibition at 5 µM: 20%

## Cc1cccc2sc(NC(=O)CNC(=O)Cc3ccccc3)nc12
[5]
  inhibition at 5 µM: 20%

## N[C@@H](Cc1ccccc1)C(=O)NCC(=O)Nc1nc2ccccc2s1
SH-SY5Y [16]
  inhibition at 20 µM: 50%
MDA-MB-231 [17]
  inhibition at 20 µM: 50%
SH-SY5Y [18]
  inhibition at 10 µM: 13%

## O=C(Cc1c[nH]c2ccccc12)Nc1nc2ccc(Cl)cc2s1
[6]
  inhibition at 20 µM: 43%
[7]
  inhibition at 20 µM: 48%
